Source: ChEMBL document CHEMBL4371041, “Synthesis and evaluation of thieno[3,2-d]pyrimidine derivatives as novel FMS inhibitors” (Bioorg Med Chem Lett, 2019)

Key:
[1] = molecular target: Tyrosine-protein kinase ABL1 (Homo sapiens) (UniProt P00519); assay: Inhibition of recombinant human N-terminal His6-tagged Abl (27 to end residues) expressed in baculovirus infected Sf21 insect cells at 1 uM using Abltide as substrate in presence of [gamma-33P]-ATP or [gamma-32P]-ATP relative to control
[2] = Volume of distribution in CD-1 mouse at 10 mg/kg, po; format: ADME, organism-based; settings: in vivo
[3] = molecular target: NUAK family SNF1-like kinase 1 (Homo sapiens) (UniProt O60285); assay: Inhibition of recombinant human N-terminal His6-tagged ARK5 (2 to end residues) expressed in baculovirus infected Sf21 insect cells at 1 uM using CHKtide as substrate in presence of [gamma-33P]-ATP or [gamma-32P]-ATP relative to control
[4] = molecular target: Receptor-type tyrosine-protein kinase FLT3 (Homo sapiens) (UniProt P36888); assay: Inhibition of recombinant human N-terminal GST-tagged FLT3 (564 to end residues) expressed in baculovirus infected Sf21 insect cells at 1 uM using Abltide as substrate in presence of [gamma-33P]-ATP or [gamma-32P]-ATP relative to control
[5] = molecular target: Proto-oncogene tyrosine-protein kinase receptor Ret (Homo sapiens) (UniProt P07949); assay: Inhibition of recombinant human N-terminal GST-tagged Ret (658 to end residues) expressed in baculovirus infected Sf21 insect cells at 1 uM using IFG-1Rtide as substrate in presence of [gamma-33P]-ATP or [gamma-32P]-ATP relative to control
[6] = molecular target: Maternal embryonic leucine zipper kinase (Homo sapiens, UniProt Q14680); assay: Inhibition of recombinant human N-terminal GST-tagged MELK (1 to 340 residues) expressed in baculovirus infected Sf21 insect cells using KKLNRTLSFAEPG as substrate in presence of [gamma-33P]-ATP or [gamma-32P]-ATP
Summary of the method: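 Kinase panel of twenty-eight enzymes; IC50 values determined with ATP at the respective Km of each kinase.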

[7] = molecular target: Vascular endothelial growth factor receptor 2 (Homo sapiens, UniProt P35968); assay: Inhibition of recombinant human N-terminal His6-tagged KDR (790 to end residues) expressed in baculovirus infected Sf21 insect cells at 1 uM using MBP as substrate in presence of [gamma-33P]-ATP or [gamma-32P]-ATP relative to control
[8] = Half life in CD-1 mouse at 10 mg/kg, po; format: ADME, organism-based; settings: in vivo
[9] = molecular target: Cytochrome P450 3A4 (Homo sapiens, UniProt P08684); assay: Inhibition of CYP3A4 in human liver microsomes by LC-MS/MS analysis; format: ADME
Summary of the method: (§1)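 Reversible CYP inhibition measured in human liver microsomes; metabolite formation quantified by LC/MS/MS.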

[10] = molecular target: Angiopoietin-1 receptor (Homo sapiens, UniProt Q02763); assay: Inhibition of recombinant human N-terminal His6-tagged Tie2 (771 to end residues) expressed in baculovirus infected Sf21 insect cells using Poly (Glu4-Tyr) (4:1) as substrate in presence of [gamma-33P]-ATP or [gamma-32P]-ATP
[11] = Clearance in CD-1 mouse at 3 mg/kg, iv; format: ADME, organism-based; settings: in vivo
[12] = molecular target: Discoidin domain-containing receptor 2 (Homo sapiens) (UniProt Q16832); assay: Inhibition of recombinant human N-terminal His6-tagged DDR2 (467 to end residues) expressed in baculovirus infected Sf21 insect cells at 1 uM using Axltide as substrate in presence of [gamma-33P]-ATP or [gamma-32P]-ATP relative to control
[13] = Volume of distribution in CD-1 mouse at 3 mg/kg, iv; format: ADME, organism-based; settings: in vivo
[14] = AUC (0 to 7 hrs) in CD-1 mouse at 10 mg/kg, po; format: ADME, organism-based; set-up: time < 7 hr, dose 10 mg/kg, route oral; settings: in vivo
[15] = molecular target: Ephrin type-B receptor 4 (Homo sapiens) (UniProt P54760); assay: Inhibition of recombinant human N-terminal His6-tagged EphB4 (561 to end residues) expressed in baculovirus infected Sf21 insect cells using poly (Glu, Tyr) (4:1) as substrate in presence of [gamma-33P]-ATP or [gamma-32P]-ATP relative to control; settings: concentration not given here
[16] = molecular target: Cytochrome P450 1A2 (Homo sapiens, UniProt P05177); assay: Inhibition of CYP1A2 in human liver microsomes by LC-MS/MS analysis; format: ADME; summary of the method: as §1
[17] = molecular target: Cytochrome P450 2D6 (Homo sapiens, UniProt P10635); assay: Inhibition of CYP2D6 in human liver microsomes by LC-MS/MS analysis; format: ADME; summary of the method: as §1
[18] = Tmax in CD-1 mouse at 10 mg/kg, po; format: ADME, organism-based; settings: in vivo
[19] = test system: MDA-MB-231; assay: Antiinvasive activity against human MDA-MB-231 cells after 72 hrs by luciferase reporter-based matrigel-coated transwell assay; format: functional, cell-based
Summary of the method: (§2)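 Invasion of luciferase-expressing MDA-MB-231 cells assessed in a system including RAW264.7 mouse macrophages, across a dose range including 1 μM; invasion read by luciferase signal relative to untreated control.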

[20] = molecular target: RAF proto-oncogene serine/threonine-protein kinase (Homo sapiens, UniProt P04049, Y340D/Y341D); assay: Inhibition of recombinant human N-terminal GST-tagged c-RAF Y340D/Y341D double mutant (306 to 648 residues) expressed in baculovirus infected Sf21 insect cells using MEK1(K97R) as substrate in presence of [gamma-33P]-ATP or [gamma-32P]-ATP
[21] = molecular target: Epidermal growth factor receptor (Homo sapiens) (UniProt P00533); assay: Inhibition of recombinant human N-terminal GST-tagged EGFR (696 to end residues) expressed in baculovirus infected Sf21 insect cells at 1 uM using Angiotensin2 peptide as substrate in presence of [gamma-33P]-ATP or [gamma-32P]-ATP relative to control
[22] = test system: MDA-MB-231; assay: Growth inhibition of human MDA-MB-231 cells at 5 uM after 24 hrs by MTS assay relative to control; format: functional; settings: MDA-MB-231, 24 h, read-out: GI
[23] = Cmax in CD-1 mouse at 3 mg/kg, iv; format: ADME, organism-based; set-up: dose 3 mg/kg, route intravenous; settings: in vivo
[24] = Stability in human hepatocytes assessed as parent compound remaining measured after 60 mins; format: ADME, cell-based, Hepatocyte; settings: read-out: Stability
[25] = Half life in CD-1 mouse at 3 mg/kg, iv; format: ADME, organism-based; settings: in vivo
[26] = molecular target: Fibroblast growth factor receptor 1 (Homo sapiens, UniProt P11362); assay: Inhibition of recombinant human N-terminal GST-tagged FGFR1 (456 to 765 residues) expressed in baculovirus infected Sf21 insect cells at 1 uM using IGF-IRtide (12-527) as substrate in presence of [gamma-33P]-ATP or [gamma-32P]-ATP relative to control
[27] = test system: MDA-MB-231; assay: Antiinvasive activity against human MDA-MB-231 cells at 1 uM after 72 hrs by luciferase reporter-based matrigel-coated transwell assay relative to control; format: functional; summary of the method: as §2
[28] = AUC (0 to 7 hrs) in CD-1 mouse at 3 mg/kg, iv; format: ADME, organism-based; set-up: dose 3 mg/kg, time < 7 hr, route intravenous; settings: in vivo
[29] = molecular target: Tyrosine-protein kinase Lck (Homo sapiens) (UniProt P06239); assay: Inhibition of recombinant human full-length N-terminal His6-tagged LCK expressed in baculovirus infected Sf21 insect cells at 1 uM in presence of [gamma-33P]-ATP or [gamma-32P]-ATP relative to control
Chain of Tyrosine-protein kinase Lck (Homo sapiens) (P06239 2-509 limits assumed): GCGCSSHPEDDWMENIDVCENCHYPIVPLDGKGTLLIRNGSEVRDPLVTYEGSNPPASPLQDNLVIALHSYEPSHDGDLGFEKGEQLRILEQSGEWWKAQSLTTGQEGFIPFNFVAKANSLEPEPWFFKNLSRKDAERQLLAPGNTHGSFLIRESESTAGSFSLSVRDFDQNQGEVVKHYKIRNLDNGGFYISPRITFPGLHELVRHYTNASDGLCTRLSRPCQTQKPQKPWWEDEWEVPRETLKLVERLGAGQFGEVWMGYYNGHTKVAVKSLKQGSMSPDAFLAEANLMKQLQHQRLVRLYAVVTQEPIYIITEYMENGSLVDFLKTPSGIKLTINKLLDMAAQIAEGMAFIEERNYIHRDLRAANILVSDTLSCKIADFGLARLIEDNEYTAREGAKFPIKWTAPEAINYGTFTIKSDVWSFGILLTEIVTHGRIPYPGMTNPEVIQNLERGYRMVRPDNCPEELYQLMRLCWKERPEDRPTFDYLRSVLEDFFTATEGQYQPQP

Chain of Angiopoietin-1 receptor (Q02763 whole entry): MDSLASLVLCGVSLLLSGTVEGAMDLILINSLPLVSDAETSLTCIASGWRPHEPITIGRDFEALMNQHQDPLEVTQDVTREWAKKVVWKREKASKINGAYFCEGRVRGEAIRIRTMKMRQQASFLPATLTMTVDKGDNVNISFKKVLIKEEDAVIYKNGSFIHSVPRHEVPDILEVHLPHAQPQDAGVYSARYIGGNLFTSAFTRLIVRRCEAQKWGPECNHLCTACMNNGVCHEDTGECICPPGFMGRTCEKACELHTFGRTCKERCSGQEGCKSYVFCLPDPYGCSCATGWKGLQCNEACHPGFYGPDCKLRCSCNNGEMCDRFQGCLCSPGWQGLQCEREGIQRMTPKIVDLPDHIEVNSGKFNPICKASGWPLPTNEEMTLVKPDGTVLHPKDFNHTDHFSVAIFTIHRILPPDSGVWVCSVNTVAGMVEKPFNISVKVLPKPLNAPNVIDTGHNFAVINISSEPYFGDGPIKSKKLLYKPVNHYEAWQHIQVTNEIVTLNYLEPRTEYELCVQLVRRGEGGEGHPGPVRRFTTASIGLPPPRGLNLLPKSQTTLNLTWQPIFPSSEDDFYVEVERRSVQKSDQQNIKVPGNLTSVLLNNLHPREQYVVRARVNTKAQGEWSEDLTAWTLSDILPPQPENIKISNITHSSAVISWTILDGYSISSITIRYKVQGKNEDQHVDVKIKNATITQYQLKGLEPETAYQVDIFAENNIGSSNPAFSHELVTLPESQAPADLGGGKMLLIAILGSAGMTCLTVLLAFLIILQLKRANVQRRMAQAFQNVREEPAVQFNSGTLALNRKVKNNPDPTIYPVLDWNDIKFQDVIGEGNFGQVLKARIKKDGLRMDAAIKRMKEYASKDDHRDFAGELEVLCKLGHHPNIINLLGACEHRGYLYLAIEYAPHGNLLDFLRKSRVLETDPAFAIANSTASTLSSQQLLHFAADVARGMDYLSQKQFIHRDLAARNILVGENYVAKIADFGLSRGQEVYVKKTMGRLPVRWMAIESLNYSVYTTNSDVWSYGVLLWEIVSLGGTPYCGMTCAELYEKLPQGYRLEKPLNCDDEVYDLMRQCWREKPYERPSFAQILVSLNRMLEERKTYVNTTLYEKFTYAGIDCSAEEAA
Chain of RAF proto-oncogene serine/threonine-protein kinase (P04049 whole entry Y340D/Y341D, the tested form may be a part): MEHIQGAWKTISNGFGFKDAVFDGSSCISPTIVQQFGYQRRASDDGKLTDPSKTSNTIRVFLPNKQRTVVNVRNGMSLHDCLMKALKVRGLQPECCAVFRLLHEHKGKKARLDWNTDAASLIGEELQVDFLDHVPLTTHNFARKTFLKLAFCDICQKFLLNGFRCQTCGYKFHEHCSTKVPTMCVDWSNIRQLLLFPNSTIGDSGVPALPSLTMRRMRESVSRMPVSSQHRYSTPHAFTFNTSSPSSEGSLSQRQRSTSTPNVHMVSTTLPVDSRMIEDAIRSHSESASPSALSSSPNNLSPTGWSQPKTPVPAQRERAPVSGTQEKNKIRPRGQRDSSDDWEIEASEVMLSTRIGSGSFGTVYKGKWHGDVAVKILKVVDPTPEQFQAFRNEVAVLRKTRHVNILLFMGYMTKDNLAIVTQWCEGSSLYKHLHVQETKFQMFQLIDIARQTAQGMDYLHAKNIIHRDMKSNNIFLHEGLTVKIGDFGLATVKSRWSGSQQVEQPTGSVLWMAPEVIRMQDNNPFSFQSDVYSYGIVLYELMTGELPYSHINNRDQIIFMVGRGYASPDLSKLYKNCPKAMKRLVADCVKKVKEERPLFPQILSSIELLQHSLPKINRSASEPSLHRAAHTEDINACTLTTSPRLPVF
Chain of Cytochrome P450 2D6 (P10635 whole entry): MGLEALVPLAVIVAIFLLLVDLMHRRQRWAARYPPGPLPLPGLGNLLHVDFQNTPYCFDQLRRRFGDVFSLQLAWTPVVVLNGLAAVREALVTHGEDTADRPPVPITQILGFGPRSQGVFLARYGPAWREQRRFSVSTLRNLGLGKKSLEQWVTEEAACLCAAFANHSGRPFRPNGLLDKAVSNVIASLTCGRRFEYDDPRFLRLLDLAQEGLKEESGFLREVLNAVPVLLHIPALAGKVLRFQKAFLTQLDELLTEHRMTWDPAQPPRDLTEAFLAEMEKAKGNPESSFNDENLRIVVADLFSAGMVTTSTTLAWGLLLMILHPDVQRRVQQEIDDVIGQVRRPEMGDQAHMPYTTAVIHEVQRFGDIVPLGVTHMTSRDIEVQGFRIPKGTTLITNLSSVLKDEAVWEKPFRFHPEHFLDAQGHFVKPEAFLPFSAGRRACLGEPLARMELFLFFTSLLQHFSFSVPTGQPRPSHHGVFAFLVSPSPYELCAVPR
Chain of Cytochrome P450 1A2 (P05177 whole entry): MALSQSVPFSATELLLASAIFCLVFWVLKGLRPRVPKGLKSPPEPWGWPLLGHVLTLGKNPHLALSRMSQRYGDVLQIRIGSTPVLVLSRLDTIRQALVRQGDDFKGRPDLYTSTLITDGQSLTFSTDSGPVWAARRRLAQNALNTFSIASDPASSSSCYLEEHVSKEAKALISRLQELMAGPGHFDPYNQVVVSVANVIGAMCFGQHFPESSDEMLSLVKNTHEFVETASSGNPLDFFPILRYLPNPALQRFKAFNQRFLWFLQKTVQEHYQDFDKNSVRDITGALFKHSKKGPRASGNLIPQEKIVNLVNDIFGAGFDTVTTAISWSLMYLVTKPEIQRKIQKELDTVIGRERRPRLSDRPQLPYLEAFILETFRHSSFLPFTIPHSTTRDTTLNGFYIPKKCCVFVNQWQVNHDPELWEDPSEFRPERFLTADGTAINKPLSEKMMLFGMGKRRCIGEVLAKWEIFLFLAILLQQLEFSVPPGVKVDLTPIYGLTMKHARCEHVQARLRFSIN
Chain of Epidermal growth factor receptor (Homo sapiens) (P00533 whole entry): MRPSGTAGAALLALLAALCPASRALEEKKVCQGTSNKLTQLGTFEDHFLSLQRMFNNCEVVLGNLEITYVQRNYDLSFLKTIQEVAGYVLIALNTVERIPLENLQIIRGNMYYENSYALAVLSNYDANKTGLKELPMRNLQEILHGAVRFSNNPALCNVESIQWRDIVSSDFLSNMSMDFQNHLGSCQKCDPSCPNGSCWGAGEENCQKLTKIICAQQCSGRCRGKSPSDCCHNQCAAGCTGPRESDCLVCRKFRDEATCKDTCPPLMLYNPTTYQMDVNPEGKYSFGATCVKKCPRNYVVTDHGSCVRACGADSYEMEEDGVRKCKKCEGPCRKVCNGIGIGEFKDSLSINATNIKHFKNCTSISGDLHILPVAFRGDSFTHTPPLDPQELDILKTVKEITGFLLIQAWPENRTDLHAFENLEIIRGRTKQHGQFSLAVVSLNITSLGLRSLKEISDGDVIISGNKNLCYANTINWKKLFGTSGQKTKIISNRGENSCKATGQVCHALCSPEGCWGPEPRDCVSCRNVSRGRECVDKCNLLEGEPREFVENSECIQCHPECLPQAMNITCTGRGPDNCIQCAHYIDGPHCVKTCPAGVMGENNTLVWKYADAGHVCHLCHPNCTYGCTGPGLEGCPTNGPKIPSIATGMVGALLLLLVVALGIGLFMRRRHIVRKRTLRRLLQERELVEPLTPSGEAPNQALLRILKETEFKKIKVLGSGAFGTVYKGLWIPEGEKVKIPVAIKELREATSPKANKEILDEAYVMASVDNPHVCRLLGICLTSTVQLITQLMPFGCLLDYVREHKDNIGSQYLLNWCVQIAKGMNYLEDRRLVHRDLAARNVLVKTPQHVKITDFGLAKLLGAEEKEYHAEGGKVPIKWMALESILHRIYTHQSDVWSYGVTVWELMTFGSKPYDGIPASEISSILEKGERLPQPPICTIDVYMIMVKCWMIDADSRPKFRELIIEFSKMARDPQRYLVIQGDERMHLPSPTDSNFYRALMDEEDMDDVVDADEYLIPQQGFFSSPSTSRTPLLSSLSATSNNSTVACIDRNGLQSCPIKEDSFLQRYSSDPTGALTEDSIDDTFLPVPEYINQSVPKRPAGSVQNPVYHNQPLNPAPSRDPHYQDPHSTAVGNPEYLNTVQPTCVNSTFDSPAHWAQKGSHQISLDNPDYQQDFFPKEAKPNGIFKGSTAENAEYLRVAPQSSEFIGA
Chain of Cytochrome P450 3A4 (P08684 whole entry): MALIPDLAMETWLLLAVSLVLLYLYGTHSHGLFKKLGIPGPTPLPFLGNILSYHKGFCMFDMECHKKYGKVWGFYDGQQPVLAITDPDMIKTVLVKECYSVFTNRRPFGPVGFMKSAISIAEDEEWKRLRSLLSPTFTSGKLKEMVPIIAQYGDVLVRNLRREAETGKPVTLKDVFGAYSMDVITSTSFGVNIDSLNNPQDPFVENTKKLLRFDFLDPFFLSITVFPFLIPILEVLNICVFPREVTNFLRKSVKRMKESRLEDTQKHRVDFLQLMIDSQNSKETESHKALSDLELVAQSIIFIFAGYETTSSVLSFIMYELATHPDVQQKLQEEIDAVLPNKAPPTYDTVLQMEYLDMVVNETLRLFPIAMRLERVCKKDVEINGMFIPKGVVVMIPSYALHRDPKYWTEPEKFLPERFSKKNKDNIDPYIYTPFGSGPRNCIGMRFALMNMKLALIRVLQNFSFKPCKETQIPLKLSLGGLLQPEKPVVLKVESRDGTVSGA

With `Cc1cccc(Cn2nc(C)c3c(NC(=O)c4csc5c(N)ncnc45)cccc32)n1` as the molecule, how does the inhibition [1] read?
Its inhibition is 35%.

What about the Vd [2] of the same molecule?
The Vd was 7.5 L/kg.

And the inhibition [3]?
The inhibition was 20%.

What about the inhibition [4] of the same molecule?
Its inhibition is 59%.

And the inhibition [5]?
Its inhibition is -2%.

And the IC50 [6]?
The IC50 was 258 nM.

And the inhibition [7]?
The inhibition was over 60%.

And the half-life [8]?
Its half-life is 2.6 h.

And the IC50 [9]?
The IC50 was over 20000 nM.

What about the IC50 [10] of the same molecule?
The IC50 was 208 nM.

What about the clearance [11] of the same molecule?
Its clearance is 15 mL/min/kg.

And the inhibition [12]?
Its inhibition is over 60%.

And the Vd [13]?
Its Vd is 2 L/kg.

And the AUC(0-t) at 7 h [14]?
Its AUC(0-t) at 7 h is 4040 ng·h/mL.

And the inhibition [15]?
Its inhibition is 2%.

And the IC50 [16]?
Its IC50 is over 20000 nM.

And the IC50 [17]?
The IC50 was over 20000 nM.

What about the Tmax [18] of the same molecule?
The Tmax was 2 h.

What about the Activity [19] of the same molecule?
The Activity was “Dose-dependent effect”.

And the IC50 [20]?
The IC50 was 80 nM.

And the inhibition [21]?
Its inhibition is -2%.

And the inhibition of growth at 5 µM [22]?
Its inhibition of growth at 5 µM is 20%.

What about the Cmax [23] of the same molecule?
Its Cmax is 2550 ng/mL.

And the remaining at 1 h [24]?
The remaining at 1 h was 87%.

What about the half-life [25] of the same molecule?
Its half-life is 1.6 h.

And the inhibition [26]?
The inhibition was over 60%.

And the Activity [27]?
Its Activity is 67%.

And the AUC(0-t) at 7 h [28]?
Its AUC(0-t) at 7 h is 3370 ng·h/mL.

And the inhibition [29]?
Its inhibition is 20%.
